Consider 5 molecules from ChEMBL document CHEMBL1122914, “Synthesis and biological activity of pentapeptide analogues of the potent angiotensin converting enzyme inhibitor 5(S)-benzamido-4-oxo-6-phenylhexanoyl-L-proline” (J Med Chem, 1985).

Type in all cases: functional
The nature of test [1]: Percent recovery of compound in rats over 24 hr when administered orally at a dose of 4.3 mg, 4.09(uCi); and activity calculated from bile of rats at time (5-6 h). In outline: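 Adult male Sprague-Dawley rats were fasted overnight, with chow and water otherwise ad libitum. The tritiated proline-4-labelled analogue was given orally in dilute NaHCO3. Bile was collected at timed intervals and urine over 24 h. Aliquots were counted by liquid scintillation, with quench correction by automatic external standardization and a quench curve. Recovery was expressed as percent of the dosed radioactivity.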

The subject of test [2] is Rattus norvegicus. Briefly: Compound was evaluated for its base line value in hypertensive rats by peroral administration at a dose of 6.4 mg/kg. To be noted: route oral. Summed up: (§1)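 One-clip/two-kidney renal hypertension was induced with a silver clip on the left renal artery, leaving the other kidney intact. Several weeks later, rats were cannulated and those with mean pressure above 160 mmHg were used. Four conscious rats per compound received an oral dose in 0.25% methylcellulose (5 mL/kg), and two received vehicle only. Mean aortic pressure was read before dosing, hourly for 8 h, and at 24 h.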

Test [3] has as its system Rattus norvegicus. Briefly: Compound was evaluated for change in blood pressure value in hypertensive rats by peroral administration at a dose of 6.4 mg/kg at 8 hr. To be noted: route oral. Summed up: as §1
The test system of test [4] is Rattus norvegicus. The test is described as follows: Compound was evaluated for maximum effect in hypertensive rats by peroral administration at a dose of 6.4 mg/kg. To be noted: route oral. In outline:
as §1

Test [5] deals with Rattus norvegicus. Briefly: Compound was evaluated for itschange in blood pressure value on hypertensive rats by peroral administration at a dose of 3.0 mg/kgat 4 hr. Conditions: dose 3 mg/kg; route oral. Summed up:
as §1

In test [6] the test system is Rattus norvegicus. The test is described as follows: Compound was evaluated for its maximum effect value on hypertensive rats by peroral administration at a dose of 3.0 mg/kg. Conditions: route oral.
Test [7] relates to Rattus norvegicus. Briefly: Compound was evaluated for its base line value on hypertensive rats by peroral administration at a dose of 3.0 mg/kg. Conditions: route oral.
The test system of test [8] is Rattus norvegicus. Briefly: Compound was evaluated for its base line value on hypertensive rats by peroral administration at a dose of 30 mg/kg. Conditions: route oral.
In test [9] the test system is Rattus norvegicus. Briefly: Compound was evaluated for itschange in blood pressure value on hypertensive rats by peroral administration at a dose of 30 mg/kg at 8 hr. Conditions: route oral.
Test [10] deals with Rattus norvegicus. The test is described as follows: Compound was evaluated for its maximum effect value on hypertensive rats by peroral administration at a dose of 30 mg/kg. To be noted: route oral.
For test [11], the system named is Rattus norvegicus. The test is described as follows: Compound was evaluated for maximum effect in hypertensive rats by peroral administration at a dose of 3.0 mg/kg. To be noted: route oral.
Test [12] relates to Rattus norvegicus. Briefly: Compound was evaluated for change in blood pressure in hypertensive rats by peroral administration at a dose of 3.0 mg/kg at 1 hr. Conditions: route oral.

Consider `[3H]C1CC(C(=O)O)N(C(=O)CCC(=O)C(Cc2ccccc2)NC(=O)C(CCCCN)NC(=O)C2CCC2)C1` (configuration not stated), for which, in [1], the Recovered radioactivity is reported as 1.42%.
In the case of `CC(CC(=O)C(Cc1ccccc1)NC(=O)C(CCCCN)NC(=O)C1CCC1)C(=O)N1CCCC1C(=O)O.O=C(O)C(F)(F)F` (configuration not stated), the “Mean aortic blood pressure” value is listed as 186 mmHg in test [2], -5 mmHg in test [3] and 181 mmHg in test [4].
In the case of `NCCCCC(NC(=O)C1CCC1)C(=O)NC(Cc1ccccc1)C(=O)CCC(=O)N1CCCC1C(=O)O.O=C(O)C(F)(F)F` (configuration not stated), the figures for the “Mean aortic blood pressure” value in test [5], in test [6] and in test [7] were -22 mmHg, 173 mmHg and 195 mmHg, respectively.
`O=C(N[C@@H](Cc1ccccc1)C(=O)CCC(=O)N1CCC[C@H]1C(=O)O)c1ccccc1`: the “Mean aortic blood pressure” value is 190 mmHg in [8], -12 mmHg in test [9] and 178 mmHg in [10].
Regarding `C[C@H](CS)C(=O)N1CCC[C@H]1C(=O)O` [CAPTOPRIL], the entries for the “Mean aortic blood pressure” value in test [11] and in [12] were 99 mmHg and -93 mmHg, respectively.
